The list is not random: actives were taken first. Their share in the collection is about 2.9%.
PG9 binder: binds the HIV-1 gp120 antibody PG9. TR-FRET gp120-PG9 antibody binding. inhibition, % at 6.7 µM. 360,000 compounds, 0.43% hits. AID 624416; in the data active = inhibition above about 8.5%
MIN6 prolif: inducers of beta-cell replication in MIN6 cells. proliferation, % at 10 µM. 330,000 compounds, 0.29% hits. MIN6 cells proliferation, ATPlite luminescence, 48 h; cells starved in 0.2% serum; 100% = growth in 10% serum;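 active = compounds whose signal lies at least 3.5 SD above the mean of all wells on their plate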;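 note: 0% = DMSO-treated cells in low-serum medium and 100% = 10% serum control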
Rev-erbA mod: modulators of human Rev-erb alpha DNA binding; Rev-erbα–FITC-DNA binding, fluorescence polarization, 90 min; activity, % at 10 µM; 370,000 compounds, 0.79% hits; AID 1259318;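 active = activity above about 14%, limit read from the data; passing the limit was not always enough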;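 note: 0% = DMSO wells with 35 nM protein and 100% = DMSO wells with 750 nM protein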
Target sequence (P20393 whole entry, looked up): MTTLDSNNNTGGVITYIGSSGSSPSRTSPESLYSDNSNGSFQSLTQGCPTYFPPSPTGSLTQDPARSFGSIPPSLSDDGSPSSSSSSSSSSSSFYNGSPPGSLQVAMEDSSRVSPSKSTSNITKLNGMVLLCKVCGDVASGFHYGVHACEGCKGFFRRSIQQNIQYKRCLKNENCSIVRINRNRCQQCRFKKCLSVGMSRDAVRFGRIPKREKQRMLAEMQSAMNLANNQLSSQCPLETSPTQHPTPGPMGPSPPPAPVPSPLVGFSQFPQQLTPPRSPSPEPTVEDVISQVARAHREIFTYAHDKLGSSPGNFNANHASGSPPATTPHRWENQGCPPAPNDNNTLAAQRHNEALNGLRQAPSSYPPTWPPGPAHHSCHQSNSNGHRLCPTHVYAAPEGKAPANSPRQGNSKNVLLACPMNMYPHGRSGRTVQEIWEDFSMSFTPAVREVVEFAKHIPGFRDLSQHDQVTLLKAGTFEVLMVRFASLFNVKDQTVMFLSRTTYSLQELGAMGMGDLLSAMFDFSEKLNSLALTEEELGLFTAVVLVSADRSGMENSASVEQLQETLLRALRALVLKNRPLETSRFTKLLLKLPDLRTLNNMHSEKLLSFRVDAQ
T cruzi inh: blocks replication of Trypanosoma cruzi; T. cruzi beta-gal in NIH3T3, luminescence, 90 h; inhibition, % (concentration not given with the values); 300,000 compounds, 1.4% hits; AID 1885;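 active = mean inhibition across valid replicates above about 55%, limit read from the data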;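 note: signal also drops with host cell toxicity which is not excluded here; 0% = plate median of DMSO wells and 100% = zero luminescence signal; higher percent means less beta-gal luminescence so fewer parasites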
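System: Mouse NIH/3T3 fibroblasts infected with β-gal-expressing T. cruzi Tulahuen C4 | Quantity: NIH/3T3 cells, 5,000 per well | Reagent: 5000 reporter trypomastigotes per well | Dosing: Compound pinned at 50 nL/well, DMSO | Schedule: 3 h host attachment, then at least 90 h co-culture | Detection: GalScreen luminescence, 60 min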
H9c2 TAG inh: triacylglycerol accumulation inhibition; H9c2 cells, Nile Red lipid (TAG) fluorescence; cells loaded with 200 µM oleic acid; inhibition, % at 12.5 µM; 230,000 compounds, 0.66% hits; AID 651582;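 active = pattern-corrected inhibition of lipid staining of at least 50% with the nuclear-stain viability signal not falling by more than 50%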;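 note: 0% = DMSO wells and 100% = triacsin C control wells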
iPSC survival up: enhancers of human iPSC single-cell survival | hiPSC single-cell survival, ATPlite luminescence; 100% = ROCK inhibitor wells, 0% = DMSO | survival enhancement, % at 20 µM | 360,000 compounds, 0.044% hits; in the data active = survival enhancement above about 18%;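 note: cells exposed to compounds for 16 hours before the ATP read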
H9c2 TAG conf: confirmation of triacylglycerol accumulation inhibitors | shares compounds with H9c2 TAG inh | H9c2 lipid accumulation, Nile Red fluorescence; cells loaded with 200 µM oleic acid | inhibition, % at 12.5 µM | 990 compounds, 71% hits | AID 651629;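 active = mean inhibition across replicates of 40% or more; inactive = mean inhibition below 40%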;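 note: plate controls were DMSO only wells for no effect and Triacsin C treated wells for full effect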
NR1D1 mod conf: Rev-erb alpha (human) modulation, hit confirmation | activation, % at 25 µM | 3,000 compounds, 61% hits | shares compounds with Rev-erbA mod | Rev-erb alpha FITC-DNA binding, fluorescence polarization, 90 min | AID 1259319;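 active = activation at or above a set limit, or at least 3 SD above the negative control mean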;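 note: 0% = 35 nM protein with DMSO and 100% = 750 nM protein high control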
RORg counter: counter-screen for Rev-erb alpha modulators: RORgamma DNA binding | shares compounds with Rev-erbA mod | purified RORgamma protein-FITC-DNA binding, fluorescence polarization | IC50, µM | 910 compounds, 8% hits | AID 1259320;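 active = Compounds whose fitted half-maximal concentration for disrupting protein-DNA binding is below 10 micromolar; the record names Rev-erb in its text, so the target is in doubt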
Numbers without * were called inactive; . = no result given; ! = not confirmed by another sample.

SMILES | PG9 binder | MIN6 prolif | Rev-erbA mod | T cruzi inh | H9c2 TAG inh | iPSC survival up | H9c2 TAG conf | NR1D1 mod conf | others
COc1ccc2[nH]c3c(c2c1)CCN1C(=O)C(CC(=O)NCc2cccc(C(F)(F)F)c2)C[C@H](C(=O)N2CCCCC2)[C@@]31CCc1ccccc1 (stereo partly specified) | -1 | . | -4 | . | 102* | 0 | 90* | .
N#Cc1c(N)nc(SCc2ccccn2)c(C#N)c1-c1cccs1 | -2 | -4 | -1 | -2 | . | 2 | . | .
N#Cc1cc2c(nc1SCc1cccnc1)CCC2 | -5 | -1 | -1 | 10 | 0 | 5 | . | .
Nc1ccccc1C#Cc1ccccc1 | 0 | -6 | -3 | -24 | 53* | -1 | 54* | .
c1ccc(-c2nnc(-c3ccncc3)nc2-c2ccccc2)cc1 | -2 | 5 | -4 | 42 | -4 | 1 | . | .
CCCCOc1ccccc1C1CC(=O)NC2=C1C(=O)CCC2 (stereo unspecified) | -1 | -1 | 0 | -22 | 71* | -2 | 66* | .
Cc1c(C(=O)N2CC3(CC(c4cccc(NC(=O)CC(c5ccccc5)c5ccccc5)c4)=NO3)C[C@@H]2C(N)=O)cc([N+](=O)[O-])cc1[N+](=O)[O-] (stereo partly specified) | -1 | -6 | -7 | 67* | 54* | 0 | 43* | .
CCCCCOc1ccc(NC(=O)CSc2cccc3cccnc23)cc1 | -2 | -3 | 46* | 41 | 57* | -1 | 56* | 39* | RORg counter=1.4*
CSc1cc(-c2ccccc2)n(Cc2c(Cl)cccc2Cl)c(=O)c1C#N | -1 | -3 | 13 | -23 | 58* | 0 | 68* | .
N#CC1C=Cc2c(ccc3ccccc23)N1C(=O)c1ccccc1 (stereo unspecified) | 0 | . | 10 | . | 60* | 1 | 56* | .
OC(c1ccccc1)C1(c2ccccc2)CCN(Cc2ccccc2)CC1 (stereo unspecified) | -1 | . | 0 | . | . | . | . | .
CN(CCc1ccccn1)C(=O)c1nn2c(C(F)(F)F)cc(-c3ccco3)nc2c1Cl | -2 | -3 | 0 | -10 | -11 | -1 | . | .
Cn1c(=N)n(CC(O)c2ccco2)c2ccccc21 (stereo unspecified) | 1 | 0 | -5 | 4 | -14 | 0 | . | .
O=C(O)c1ccc(NC(=O)C2CC=CCC2C(=O)O)cc1 (stereo unspecified) | -1 | 1 | -1 | -21 | . | 1 | . | .
CN(C)c1ccc(/C=C/c2cc[n+](C)cc2)cc1 | -22 | -4 | 28* | 85* | . | 0 | . | 44* | RORg counter=>40
Cn1c(=O)c2ncn(CC(=O)NCCC3=CCCCC3)c2n(C)c1=O | 2 | -1 | -1 | -13 | 19 | 0 | . | .
c1cncc(-c2nc3ccccn3c2Nc2ccc3c(c2)OCCO3)c1 | -4 | 1 | -2 | 9 | -2 | -2 | . | .
COCCCNC(=O)C1CCN(C(=O)c2cc3sccc3n2Cc2ccc(F)cc2)CC1 | -1 | 0 | 0 | 0 | . | -1 | . | .
COc1cccc(NS(=O)(=O)c2ccc3[nH]cc(C(=O)NCCC(C)C)c(=O)c3c2)c1 | 8 | -5 | 2 | -4 | . | 4 | . | .
Cc1cc(C(=O)CSc2nnc(-c3ccncc3)n2-c2ccccc2)c(C)n1C | -3 | -1 | -2 | -9 | 4 | 0 | . | .
CSC1=C(C#N)C(c2ccccc2C)C(C#N)=C(N)N1 (stereo unspecified) | -3 | 5 | 27* | 5 | 55* | -3 | 5 | 14
Cc1ccc(S(=O)(=O)N2CCOCC2)cc1NC(=O)CSc1nc(N)cc(=O)[nH]1 | -1 | 1 | -3 | -15 | -9 | 0 | . | .
Cc1c(NC(=O)C(C)OC(=O)c2sc3ccccc3c2Cl)c(=O)n(-c2ccccc2)n1C (stereo unspecified) | 8 | -2 | 3 | -18 | 7 | 1 | . | .
Cc1c(NC(=O)c2ccc(N3CCCC3)c([N+](=O)[O-])c2)cccc1-c1nc2ccccc2s1 | -1 | -3 | 5 | 41 | . | 1 | . | .
COC(=O)[C@]1(Cc2ccccc2)N[C@H](c2ccc(-c3cccc(Cl)c3)c(OC)c2)[C@@H]2C(=O)N(C)C(=O)[C@@H]21 | -4 | . | 25* | . | 55* | -3 | 45* | 17*
SMILES | PG9 binder | MIN6 prolif | Rev-erbA mod | T cruzi inh | H9c2 TAG inh | iPSC survival up | H9c2 TAG conf | NR1D1 mod conf | others
N#Cc1c(N)[nH]c(=S)c(C#N)c1-c1ccccc1 | 1 | 3 | 4 | 3 | . | 0 | . | .
COc1cc(C#Cc2c(-c3cncn3C)n(C)c3ccc(-c4ccc(OC)c(OC)c4)cc23)cc(OC)c1 | 0 | -7 | 6 | . | 70* | -2 | 69* | .
CSc1cc(-c2ccc(Cl)cc2)n(Cc2ccccc2)c(=O)c1C#N | -4 | -4 | 32* | 13 | 64* | -1 | 36 | 14
CCc1nnc(NC(=O)c2cc3c(s2)CCCCC3)s1 | -1 | -1 | 16 | -5 | 50* | -3 | 12 | .
CCOc1ccc(CN(C)C(=O)CCl)cc1 | -1 | -7 | -3 | 5 | 58* | -1 | 80* | .
Cc1ccnc(N2CCC(C(=O)Nc3ccc(Oc4ccccc4)cc3)CC2)n1 | 1 | -2 | 24* | 7 | 52* | 0 | 14 | -2
O=C1Nc2ccc(Br)cc2/C1=N\N=C\C1=C(N2CCOCC2)C(=C/c2ccccc2)/CC1 | -4 | . | 0 | . | 84* | 2 | 136* | .
CCOc1ccc(C(=O)Nc2cc(-c3nc4ccccc4[nH]3)ccc2C)cc1[N+](=O)[O-] | -1 | -4 | -1 | 18 | 1 | -3 | . | .
CCCc1nc2ccc(NC(=O)c3cccs3)cc2c(=O)n1Cc1ccccc1Cl | -1 | 0 | 1 | 40 | 4 | 1 | . | .
COc1cc2oc(=O)c3c(c2cc1OCC(=O)c1c(C)n(C)c2ccccc12)CCCC3 | -1 | 0 | 36* | 7 | . | -1 | . | -12
CCN1CCN(Cc2ccc(NC(=O)c3cc(NC(=O)c4cncc(-c5cccs5)c4)cc(OC)c3)cc2C(F)(F)F)CC1 | 1 | -9 | -12 | 27 | 57* | -4 | 44* | .
COc1cc(NC(=O)c2nccn2C)cc(C(=O)Nc2cccc(C(F)(F)F)c2)c1 | -2 | 2 | 19*! | -10 | 107* | -1 | 26 | 15*
O=C(NCCC(=O)N1CCN(c2ccccc2O)CC1)c1ccc(Cl)cc1 | -2 | 1 | -1 | -3 | -20 | 1 | . | .
